Publication PMC9662946 (Clinical Cancer Research, 2022)
Entries after “also recorded” stand apart in the source; their conditions may differ. Each block holds one compound with its values, some of them ahead of it.

Tests used:
[1] = test system: patients with advanced solid tumors; assay: Phase I safety and tolerability: AEs, SAEs, DLTs; type: in vivo, human
[2] = Plasma pharmacokinetics of AZD8186 and metabolite M1; type: in vivo, human; conditions: for Effect of the combination partner on the PK of AZD8186 (Cmax, AUC): drug–drug interaction analysis versus AZD8186 monotherapy
[3] = test system: PI3Kβ; conditions: cited from earlier work
[4] = test system: pAKT (S473), pAKT (T308), pGSK3β; assay: PD biomarkers of PI3Kβ inhibition in platelet-rich plasma; type: in vivo, human; conditions: pooled 60-mg and 120-mg BID monotherapy cohorts
[5] = test system: pAKT (S473) and pPRAS40; assay: IHC of paired tumor biopsies; type: in vivo, human; conditions: six patients, 120-mg BID monotherapy dose expansion
Summary of the method: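 Paired fresh biopsies from patients with PTEN-deficient/mutated mCRPC or TNBC, taken at screening and in week 2 after ≥3 consecutive dosing days (preferably 2–4 h post-dose; days 11 or 12 on 5:2, days 11–14 continuous). IHC for pAKT (S473) and pPRAS40 on three non-consecutive sections. Digital image analysis scored membranous pAKT and cytosolic pPRAS40 intensity as H-scores, with percent change from baseline.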

[6] = test system: advanced solid tumors; assay: Tumor response by RECIST 1.1; type: in vivo, human
Summary of the method: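 Imaging at baseline and every 6 weeks (every 12 weeks for mCRPC) until discontinuation or consent withdrawal. Patients with measurable disease were classed as complete response, partial response, stable disease or progressive disease under RECIST 1.1. Results were summarised descriptively, with percent change from baseline in target lesions.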

[7] = combined with AZD8186, dose expansion
[8] = combined with AZD8186, dose finding
[9] = non-prostate cancer, dose finding

Effect of the combination partner on the PK of AZD8186 (Cmax, AUC) [2]: little or no effect
Compound: CC(=O)O[C@H]1CC[C@@]2(C)C(=CC[C@@H]3[C@@H]2CC[C@]2(C)C(c4cccnc4)=CC[C@@H]32)C1 [Abiraterone acetate, abiraterone acetate, reference compound]
Dose interruption of the combination partner, patients [1, 7]: 72.2% | Dose reduction of the combination partner, patients [1, 7]: 33.3% | Dose interruption of the combination partner, patients [1, 8]: 56.3% | Dose reduction of the combination partner, patients [1, 8]: 18.8%

Effect of the combination partner on the PK of AZD8186 (Cmax, AUC) [2]: not affected
Compound: CNC(=O)c1cccc(-c2ccc3c(N4CCOC[C@@H]4C)nc(N4CCOC[C@@H]4C)nc3n2)c1 [Vistusertib, vistusertib, reference compound]
Dose interruption of the combination partner, patients [1, 8]: 60.0% | Dose reduction of the combination partner, patients [1, 8]: 23.3%

Compound: C[C@@H](Nc1cc(F)cc(F)c1)c1cc(C(=O)N(C)C)cc2c(=O)cc(N3CCOCC3)oc12 [AZD8186, (R)-8-(1-(3,5-difluorophenylamino)ethyl)-N,N-dimethyl-2-morpholino-4-oxo-4H-chromene-6-carboxamide]
IC50 [3]: 4 nM | Any AE ([1]; dose expansion): 19 (95.0) n (%) | Any AE causally related to AZD8186 only ([1]; dose expansion): 11 (55.0) n (%) | Any AE leading to discontinuation of AZD8186 ([1]; dose expansion): 1 (5.0) n (%) | Any AE leading to dose modification of AZD8186 ([1]; dose expansion): 0 n (%) | Any SAE (including deaths) ([1]; dose expansion): 4 (20.0) n (%) | Any SAE (including deaths), causally related to AZD8186 only ([1]; dose expansion): 2 (10.0) n (%) | Any SAE causing discontinuation of AZD8186 ([1]; dose expansion): 0 n (%) | Any SAE causing discontinuation of AZD8186, causally related to AZD8186 only ([1]; dose expansion): 0 n (%) | Any grade ≥3 AE ([1]; dose expansion): 8 (40.0) n (%) | Any grade ≥3 AE causally related to AZD8186 only ([1]; dose expansion): 3 (15.0) n (%) | Death ([1]; dose expansion): 0 n (%) | Death causally related to AZD8186 only ([1]; dose expansion): 0 n (%) | Dose interruption of AZD8186, patients ([1]; dose expansion): 35.0% | Dose reduction of AZD8186, patients ([1]; dose expansion): No dose reductions | Anemia, grade ≥3 causally related AE, patients ([1]; dose finding): 4.8% | Any AE ([1]; dose finding): 63 (100.0) n (%) | Any AE causally related to AZD8186 only ([1]; dose finding): 55 (87.3) n (%) | Any AE leading to discontinuation of AZD8186 ([1]; dose finding): 11 (17.5) n (%) | Any AE leading to dose modification of AZD8186 ([1]; dose finding): 10 (15.9) n (%) | Any SAE (including deaths) ([1]; dose finding): 23 (36.5) n (%) | Any SAE (including deaths), causally related to AZD8186 only ([1]; dose finding): 10 (15.9) n (%) | Any SAE causing discontinuation of AZD8186 ([1]; dose finding): 6 (9.5) n (%) | Any SAE causing discontinuation of AZD8186, causally related to AZD8186 only ([1]; dose finding): 5 (7.9) n (%) | Any grade ≥3 AE ([1]; dose finding): 39 (61.9) n (%) | Any grade ≥3 AE causally related to AZD8186 only ([1]; dose finding): 20 (31.7) n (%) | Aspartate aminotransferase increase, grade ≥3 causally related AE, patients ([1]; dose finding): 4.8% | Colitis, grade ≥3 causally related AE, patients ([1]; dose finding): 4.8% | Death ([1]; dose finding): 0 n (%) | Death causally related to AZD8186 only ([1]; dose finding): 0 n (%) | Diarrhea, AE causally related to AZD8186, patients ([1]; dose finding): 41.3% | Fatigue, AE causally related to AZD8186, patients ([1]; dose finding): 22.2% | Hypophosphatemia, grade ≥3 causally related AE, patients ([1]; dose finding): 4.8% | Maculo-papular rash, grade ≥3 causally related AE, patients ([1]; dose finding): 4.8% | Nausea, AE causally related to AZD8186, patients ([1]; dose finding): 27.0% | Vomiting, AE causally related to AZD8186, patients ([1]; dose finding): 23.8% | Dose interruption of AZD8186, patients ([1]; dose finding, whole arm): 49.2% | Dose interruption of AZD8186 related to AEs, patients ([1]; dose finding, whole arm): 38.1% | Dose reduction of AZD8186, patients ([1]; dose finding, whole arm): 17.5% | Tolerability ([1]; monotherapy dose expansion, 60-mg BID (5:2) and 120-mg BID (continuous)): well tolerated | Patients who experienced a DLT ([1]; monotherapy dose finding, 53 evaluable for DLTs): 7.5% | half-life ([2]; human, plasma, oral, terminal elimination half-life, overall range, after a single dose): 1.4 to 13.8 h | Effect on the PK of abiraterone acetate ([2]; in vivo): little effect | Cmax and AUC versus dose ([2]; single- and multiple-dose administration): dose proportional; also recorded: increased with dose | pAKT (S473), pAKT (T308), and pGSK3β in platelet-rich plasma [4]: Substantial reductions | Patients with substantial reduction in pAKT (S473) membrane fraction [5]: all six patients | Patients with substantial reduction in pPRAS40 [5]: five of the six patients | Duration of RECIST 1.1 partial response ([6]; dose finding): 372 days | RECIST 1.1 best objective response stable disease, patients [6, 9]: 38.9% | RECIST 1.1 disease progression, patients [6, 9]: 55.6% | RECIST 1.1 confirmed partial response, patients ([6]; non-prostate cancer, dose finding (120-mg BID; 2:5)): 5.6% | RECIST 1.1 disease progression, patients ([6]; prostate cancer, dose expansion): 25.0% | RECIST 1.1 best objective response stable disease, patients ([6]; prostate cancer, dose finding): 37.5% | RECIST 1.1 disease progression, patients ([6]; prostate cancer, dose finding): 62.5%

Compound: C[C@]12C=CC(=O)C=C1CC[C@@H]1[C@@H]2C(=O)C[C@@]2(C)[C@H]1CC[C@]2(O)C(=O)CO [prednisone, reference compound]
Dose interruption of the combination partner, patients [1, 7]: 77.8% | Dose reduction of the combination partner, patients [1, 7]: 22.2% | Dose interruption of the combination partner, patients [1, 8]: 56.3% | Dose reduction of the combination partner, patients [1, 8]: 18.8%
